The test system of experiment [1] is MCF7. Nature of the experiment: Stimulation of human MCF7 cell proliferation up to 100 uM after 96 hrs by alamar blue assay relative to estradiol. The experiment is classed as functional, cell-based. In short, it runs like this:
(§1)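 Compounds were given alone at 0.1, 1, 10 and 100 µM, and stimulation of proliferation was compared with estradiol at 1–100 pM. Cell proliferation assay as in an earlier report.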

The subject of experiment [2] is T47D. Nature of the experiment: Stimulation of human T47D cell proliferation up to 100 uM after 96 hrs by alamar blue assay relative to estradiol. The experiment is classed as functional, cell-based. In short, it runs like this: as §1
(In general: The colour change of resazurin is a common sign of viable cells or microbes.)

The subject of experiment [3] is MCF7. Briefly: Antiestrogenic activity in human MCF7 cells assessed as drug level causing inhibition of 100 pM E2-enhanced cell proliferation to level equivalent to 50 pM E2 after 96 hrs by alamar blue assay. In kind it is functional. In short, it runs like this: (§2)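 Cells seeded at 1 × 10^4 per well in phenol red-free RPMI with 5% DCC-treated FBS. E2 was added from a 20 nM solution to give 100 pM and preincubated 1 h at 37 °C, 5% CO2. Compounds were then added at 0.1, 1, 10 and 100 µM for 96 h, with serially diluted tamoxifen as positive control. Antagonism was judged from cell populations. iEqE values were obtained by linear regression over four concentrations.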

In experiment [4] the test system is MCF7. Nature of the experiment: Antiestrogenic activity in human MCF7 cells assessed as drug level causing inhibition of 100 pM E2-enhanced cell proliferation to level equivalent to 10 pM E2 after 96 hrs by alamar blue assay. The experiment is classed as functional. A digest of the protocol: as §2
The subject of experiment [5] is MCF7. Briefly: Antiestrogenic activity in human MCF7 cells assessed as drug level causing inhibition of 100 pM E2-enhanced cell proliferation to level equivalent to 1 pM E2 after 96 hrs by alamar blue assay. In kind it is functional. A digest of the protocol: as §2
Experiment [6] relates to T47D. Briefly: Antiestrogenic activity in human T47D cells assessed as drug level causing inhibition of 100 pM E2-enhanced cell proliferation to level equivalent to 50 pM E2 after 96 hrs by alamar blue assay. In kind it is functional. In short, it runs like this:
as §2

Experiment [7] relates to T47D. Briefly: Antiestrogenic activity in human T47D cells assessed as drug level causing inhibition of 100 pM E2-enhanced cell proliferation to level equivalent to 10 pM E2 after 96 hrs by alamar blue assay. In kind it is functional. In short, it runs like this: as §2
Experiment [8] deals with T47D. Briefly: Antiestrogenic activity in human T47D cells assessed as drug level causing inhibition of 100 pM E2-enhanced cell proliferation to level equivalent to 1 pM E2 after 96 hrs by alamar blue assay. The experiment is classed as functional. In short, it runs like this:
as §2

Experiment [9] concerns T47D. Briefly: Antiestrogenic activity in human T47D cells assessed as inhibition of E2-enhanced cell proliferation at 0.1 to 100 uM after 96 hrs by alamar blue assay. In kind it is functional. A digest of the protocol:
as §2

Activity calls are given as the source filed them. The calls are words filed in the database; no cut-off is given here. Where only a bound is given, the exact number is not on record here.

On to `Oc1ccc([C@H]2OC[C@H]3[C@@H]2CO[C@@H]3c2ccc(O)c(O)c2)cc1O`, for which the outcome in experiment [1] and in [2] was inactive. Also, the Activity in experiment [3] came out at 0.2 µM; in experiment [4], 31 µM; in [5], 94 µM; in experiment [6], 0.2 µM; in experiment [7] it was 26 µM; in [8], 73 µM.
`COc1cc(/C=C/CO)ccc1O[C@@H]1O[C@H](COC(=O)/C=C/c2ccc(O)c(O)c2)[C@@H](O)[C@H](O)[C@H]1O` [KHAINAOSIDE C]: the outcome in [1] and in [2] was inactive. The Activity was 4 µM in experiment [3]; 4 µM in experiment [4]; 5 µM in experiment [5]; below 0.1 µM in experiment [6]; below 0.1 µM in experiment [7]; above 100 µM in experiment [8]. Besides, the “inhibition (INH)” value in [9] is on record as above 90%.
With `OC/C=C/c1ccc2c(c1)O[C@H](c1ccc(O)c(O)c1)[C@@H](CO)O2` [ISOAMERICANOL A], the outcome in experiment [1] and in experiment [2] was inactive. The Activity in experiment [3] was below 0.1 µM; in experiment [4], 6 µM; in experiment [5] it was above 100 µM; in experiment [6], below 0.1 µM; in [7], 9 µM; in experiment [8], above 100 µM.
Turning to `COc1cc(C[C@H](CO)[C@@H](CO[C@@H]2O[C@H](CO)[C@@H](O)[C@H](O)[C@H]2O)Cc2cc(OC)c(O)c(OC)c2)cc(OC)c1O`, the outcome in experiment [1] and in experiment [2] was inactive. The Activity in experiment [3] was below 0.1 µM; in experiment [4] it was 0.8 µM; in [5], 93 µM; in experiment [6] it was 0.6 µM; in experiment [7], above 100 µM; in experiment [8], above 100 µM.
Turning to `COc1cc([C@H]2OC[C@H]3[C@@H]2CO[C@@H]3c2cc(OC)c(O[C@@H]3O[C@H](CO)[C@@H](O)[C@H](O)[C@H]3O)c(OC)c2)cc(OC)c1O`, the outcome in [1] and in experiment [2] was inactive. In addition, the Activity in experiment [3] is below 0.1 µM; in experiment [4] it was below 0.1 µM; in experiment [5], below 0.1 µM; in experiment [6], below 0.1 µM; in experiment [7] it was 19 µM; in experiment [8], above 100 µM.
`COc1cc([C@H]2OC[C@H]3[C@@H]2CO[C@@H]3c2cc(OC)c(O)c(OC)c2)cc(OC)c1O` [SYRINGARESINOL]: the outcome in experiment [1] and in [2] was inactive. Besides, the Activity in [3] was 2 µM; in experiment [4], 4 µM; in experiment [5], 5 µM; in experiment [6] it was below 0.1 µM; in experiment [7], 1 µM; in experiment [8], 7 µM.
As for `COc1cc(O)cc(OC)c1O[C@@H]1O[C@H](CO)[C@@H](O)[C@H](O)[C@H]1O` [LEONURISIDE], the result in [1] and in experiment [2] was inactive. The Activity in experiment [3] was below 0.1 µM; in experiment [4], below 0.1 µM; in [5], above 100 µM; in experiment [6] it was 0.4 µM; in [7] it was 39 µM; in experiment [8], above 100 µM.
For the molecule `CC/C(=C(\c1ccccc1)c1ccc(OCCN(C)C)cc1)c1ccccc1` [TAMOXIFEN], the Activity worked out at 0.1 µM in experiment [3]; 0.2 µM in experiment [4]; 0.4 µM in experiment [5]; 0.1 µM in [6]; 0.7 µM in experiment [7]; 9 µM in [8].
As for `C[C@@H](/C=C/[C@]1(O)[C@]2(C)CO[C@@]1(C)CC(=O)C2)O[C@@H]1O[C@H](CO)[C@@H](O)[C@H](O)[C@H]1O` [SPIONOSIDE B], the outcome in [1] and in experiment [2] was inactive. For the same molecule, the Activity was below 0.1 µM in experiment [3]; below 0.1 µM in experiment [4]; 15 µM in experiment [5]; 0.2 µM in [6]; 61 µM in experiment [7]; above 100 µM in experiment [8].
`OC[C@@H]1Oc2ccc([C@H]3OC[C@H]4[C@@H]3CO[C@@H]4c3ccc(O)c(O)c3)cc2O[C@H]1c1ccc(O)c(O)c1` [PRINCEPIN]: the outcome in experiment [1] and in [2] was inactive. Further, the Activity is 0.3 µM in [3]; 4 µM in experiment [4]; 7 µM in experiment [5]; 0.4 µM in experiment [6]; 1 µM in experiment [7]; 6 µM in experiment [8].
For `OC[C@H]1O[C@@H](Oc2cc([C@H]3OC[C@]4(O)[C@@H](c5ccc6c(c5)OCO6)OC[C@]34O)ccc2O)[C@H](O)[C@@H](O)[C@@H]1O` [KHAINAOSIDE A], the outcome in experiment [1] and in [2] was inactive. Moreover, the Activity in [3] was below 0.1 µM; in [4] it was below 0.1 µM; in experiment [5], below 0.1 µM; in experiment [6], below 0.1 µM; in experiment [7] it was below 0.1 µM; in experiment [8] it was 3 µM.
As to `COc1cc([C@H](O[C@@H]2O[C@H](CO)[C@@H](O)[C@H](O)[C@H]2O)[C@@H](CO)Oc2c(OC)cc(/C=C/CO)cc2OC)ccc1O`, the outcome in [1] and in experiment [2] was inactive. Moreover, the Activity in [3] was below 0.1 µM; in experiment [4] it was 6 µM; in [5] it was above 100 µM; in [6] it was below 0.1 µM; in [7], above 100 µM; in experiment [8] it was above 100 µM. Besides, the “inhibition (INH)” value in [9] is reported as above 50%.
`COc1cc([C@H]2Oc3c(OC)cc(/C=C/CO)cc3[C@@H]2CO)ccc1O[C@@H]1O[C@H](CO)[C@@H](O)[C@H](O)[C@H]1O`: the result in experiment [1] and in experiment [2] was inactive. Further, the Activity in experiment [3] was 0.3 µM; in experiment [4], above 100 µM; in [5], above 100 µM; in [6], below 0.1 µM; in experiment [7], 63 µM; in [8], above 100 µM.
For `COc1cc(O[C@@H]2O[C@H](CO)[C@@H](O)[C@H](O)[C@H]2O)ccc1O` [TACHIOSIDE], the result in experiment [1] and in [2] was inactive. The Activity is below 0.1 µM in experiment [3]; 0.2 µM in experiment [4]; above 100 µM in experiment [5]; below 0.1 µM in experiment [6]; 10 µM in [7]; above 100 µM in [8].
